Columns and labels:
[1] = system: NCI/ADR-RES; experiment: Selectivity index, ratio of GI50 for human MCF7 cells to GI50 for human MCF7/ADR cells; format: functional
[2] = Antiproliferative activity against human MCF7/ADR cells after 96 hrs by MTT assay; format: functional; conditions: NCI/ADR-RES
Procedure, shortened: (§1)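 MTT: cells seeded at 1.5-4.0 × 10^4 cells/mL and incubated overnight at 37 C, then exposed to 5-9 concentrations (DMSO stocks diluted in growth medium; final DMSO ≤0.5%) for 96 h. MTT added at 0.5 mg/mL for a further 4 h at 37 C and the formazan dissolved. Inhibition calculated relative to control; GI50 estimated by curve fitting; 3-5 repeats, mean ± SD.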

[3] = system: MCF7; experiment: Antiproliferative activity against human MCF7 cells after 96 hrs by MTT assay; format: functional; conditions: MCF7, 96 h; procedure, shortened: as §1
[4] = target: T1, MDR1 (ABCB1) (Homo sapiens, UniProt P08183); experiment: Activity at MDR1 (unknown origin) expressed in MDCK cells assessed as permeability across basolateral to apical after 90 mins by LC-MS/MS analysis; format: ADME, cell-based
[5] = Permeability across apical to basolateral side in MDCK cells after 90 mins by LC-MS/MS analysis; format: ADME, cell-based, Canis lupus familiaris; conditions: dog
Procedure, shortened: (§2)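 Wild-type MDCK cells on Transwell filters. Transport was run in HBSS pH 7.4 at 37 °C in A-B and B-A directions, and plates were separated after 90 min incubation. Efflux ratio is Papp(B-A)/Papp(A-B). Papp is reported as "<" when receiver concentrations were below the quantitation limit.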

[6] = Permeability across basolateral to apical side in MDCK cells after 90 mins by LC-MS/MS analysis; format: ADME, cell-based, Canis lupus familiaris; conditions: dog; procedure, shortened: as §2
[7] = Efflux ratio of permeability across basolateral to apical side over apical to basolateral side in MDCK cells; format: ADME, cell-based, Canis lupus familiaris; conditions: dog; procedure, shortened: as §2
[8] = target: T1, MDR1 (ABCB1); experiment: Activity at MDR1 (unknown origin) expressed in MDCK cells assessed as efflux ratio of permeability across basolateral to apical side over apical to basolateral side; format: ADME, cell-based
[9] = target: T1, MDR1 (ABCB1); experiment: Activity at MDR1 (unknown origin) expressed in MDCK cells assessed as permeability across apical to basolateral after 90 mins by LC-MS/MS analysis; format: ADME, cell-based

T1 sequence (P08183 whole entry): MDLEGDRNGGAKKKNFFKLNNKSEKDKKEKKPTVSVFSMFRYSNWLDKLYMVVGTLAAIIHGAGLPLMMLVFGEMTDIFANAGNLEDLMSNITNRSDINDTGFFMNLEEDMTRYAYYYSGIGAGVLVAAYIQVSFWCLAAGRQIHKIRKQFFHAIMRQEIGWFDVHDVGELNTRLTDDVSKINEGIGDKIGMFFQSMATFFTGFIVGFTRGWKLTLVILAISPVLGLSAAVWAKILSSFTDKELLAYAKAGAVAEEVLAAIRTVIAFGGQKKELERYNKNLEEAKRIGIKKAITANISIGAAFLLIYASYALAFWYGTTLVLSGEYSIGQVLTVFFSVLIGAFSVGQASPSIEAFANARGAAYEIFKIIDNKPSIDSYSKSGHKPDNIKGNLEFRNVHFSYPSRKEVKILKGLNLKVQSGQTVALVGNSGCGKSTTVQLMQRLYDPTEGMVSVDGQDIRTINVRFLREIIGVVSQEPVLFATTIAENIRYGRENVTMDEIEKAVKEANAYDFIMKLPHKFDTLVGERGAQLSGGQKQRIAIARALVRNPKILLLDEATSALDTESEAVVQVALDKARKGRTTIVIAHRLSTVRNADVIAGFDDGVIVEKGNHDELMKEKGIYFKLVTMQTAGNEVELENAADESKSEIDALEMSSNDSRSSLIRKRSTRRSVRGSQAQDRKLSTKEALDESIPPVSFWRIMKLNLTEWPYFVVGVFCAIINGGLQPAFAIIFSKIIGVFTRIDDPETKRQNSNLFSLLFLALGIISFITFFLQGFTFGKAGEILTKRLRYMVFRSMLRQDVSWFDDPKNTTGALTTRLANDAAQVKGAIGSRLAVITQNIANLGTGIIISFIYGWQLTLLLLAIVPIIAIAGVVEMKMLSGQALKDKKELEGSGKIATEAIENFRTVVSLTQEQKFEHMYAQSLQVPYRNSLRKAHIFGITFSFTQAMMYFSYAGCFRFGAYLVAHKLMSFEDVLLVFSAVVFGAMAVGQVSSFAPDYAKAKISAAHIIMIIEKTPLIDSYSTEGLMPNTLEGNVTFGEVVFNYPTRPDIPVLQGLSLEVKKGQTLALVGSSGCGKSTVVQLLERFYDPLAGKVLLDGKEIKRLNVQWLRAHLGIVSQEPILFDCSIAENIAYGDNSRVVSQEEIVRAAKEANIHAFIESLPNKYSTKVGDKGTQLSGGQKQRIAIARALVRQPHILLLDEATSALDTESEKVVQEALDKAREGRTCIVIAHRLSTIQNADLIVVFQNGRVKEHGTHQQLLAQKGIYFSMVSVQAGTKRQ

| SMILES | RatioGI50 [1] | GI50 [2] [nM] | GI50 [3] [nM] | Papp B→A at 1.5 h [4] [×10⁻⁶ cm/s] | Papp A→B at 1.5 h [5] [×10⁻⁶ cm/s] | Papp B→A at 1.5 h [6] [×10⁻⁶ cm/s] | efflux ratio [7] | efflux ratio [8] | Papp A→B at 1.5 h [9] [×10⁻⁶ cm/s] |
| --- | --- | --- | --- | --- | --- | --- | --- | --- | --- |
| C[C@H]1[C@@H](Oc2ccc(/C=C/C(=O)N3CCN(c4ccccc4)CC3)cc2)O[C@@H]2O[C@@]3(C)CC[C@H]4[C@H](C)CC[C@@H]1[C@@]24OO3 | 2.16 | 51 | 110 |  |  |  |  |  |  |
| C=C[C@H]1C[N@@]2CC[C@H]1C[C@@H]2[C@@H](O)c1ccnc2ccc(OC)cc12 [QUINIDINE] |  |  |  | 34.1 | 9.98 | 23.4 | 2.34 | 7.81 | 4.37 |
| C[C@H]1[C@@H](Oc2ccc(C(=O)N3CCN(c4ccccc4)CC3)cc2)O[C@@H]2O[C@@]3(C)CC[C@H]4[C@H](C)CC[C@@H]1[C@@]24OO3 | 1.33 | 75 | 100 |  |  |  |  |  |  |
| COc1ccccc1N1CCN(Cc2ccc(O[C@H]3O[C@@H]4O[C@@]5(C)CC[C@H]6[C@H](C)CC[C@@H]([C@H]3C)[C@@]46OO5)cc2)CC1 | 3.87 | 150 | 580 |  |  |  |  |  |  |
| C[C@H]1[C@@H](Oc2ccc(CN3CCN(c4ccc(F)cc4)CC3)cc2)O[C@@H]2O[C@@]3(C)CC[C@H]4[C@H](C)CC[C@@H]1[C@@]24OO3 | 21.2 | 25 | 530 | < 0.85 | < 1.33 | < 0.83 |  |  | < 1.34 |
| C[C@H]1[C@@H](Oc2ccc(CC(=O)N3CCN(c4cccc(C(F)(F)F)c4)CC3)cc2)O[C@@H]2O[C@@]3(C)CC[C@H]4[C@H](C)CC[C@@H]1[C@@]24OO3 | 6.34 | 41 | 260 |  |  |  |  |  |  |
| C[C@H]1[C@@H](Oc2ccc(CC(=O)N3CCN(c4ccccc4)CC3)cc2)O[C@@H]2O[C@@]3(C)CC[C@H]4[C@H](C)CC[C@@H]1[C@@]24OO3 | 4.78 | 90 | 430 |  |  |  |  |  |  |
| COc1ccccc1N1CCN(C(=O)/C=C/c2ccc(O[C@H]3O[C@@H]4O[C@@]5(C)CC[C@H]6[C@H](C)CC[C@@H]([C@H]3C)[C@@]46OO5)cc2)CC1 | 4.52 | 31 | 140 |  |  |  |  |  |  |
| C[C@H]1[C@@H](Oc2ccc(CN3CCN(c4cccc(C(F)(F)F)c4)CC3)cc2)O[C@@H]2O[C@@]3(C)CC[C@H]4[C@H](C)CC[C@@H]1[C@@]24OO3 | 6.67 | 33 | 220 |  |  |  |  |  |  |
| C[C@H]1[C@@H](O)O[C@@H]2O[C@@]3(C)CC[C@H]4[C@H](C)CC[C@@H]1[C@@]24OO3 [ARTENIMOL] | 10 | 3320 | 33200 | 24.9 | 31.4 | 25.1 | 0.8 | 0.89 | 28 |

Reference: ChEMBL document CHEMBL3751676, “Combating P-glycoprotein-mediated multidrug resistance with 10-O-phenyl dihydroartemisinin ethers in MCF-7 cells” (Eur J Med Chem, 2016)
